Experimental data taken from publication PMC3024764 (The Journal of Biological Chemistry, 2010).

Columns and labels:
[1] = test system: DU145 xenografts; test: Anti-tumor activity in human prostate cancer DU145 xenografts in nude mice; assay type: in vivo, human tumor in BALB/c-nu/nu mice; conditions: taxol alone, 60 mg/kg i.v. day 0; data not shown
Outline: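 DU145 cells implanted s.c. into right flank of 5–6-week-old male BALB/c nude mice; tumor pieces passaged s.c. into new mice. At ~100 mm3 (day 0), six mice/group. Taxol 60 mg/kg i.v. on day 0; test compound or vehicle given intratumorally on days 0 and 5. Caliper volume = longest × shortest²/2; body weight tracked; Student's t test.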

[2] = test system: DU145 cells; assay type: cell-based, human; conditions: for intracellular accumulation, fluorescence microscopy: 20 µM FITC-labeled peptide, 4 h (Fig. S1A; method section: 10 μM)
Outline: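 FITC-labeled peptides were added to the DU145 culture medium at 10 um and incubated for 4 h. Intracellular distribution of fluorescein was then imaged by fluorescence microscopy with a CCD camera.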

[3] = test system: DU145 cells; test: Flow cytometric cell cycle analysis of DU145 cells; assay type: cell-based, human; conditions: 20 μM peptide, 24 h (Fig. 2A)
[4] = test system: endogenous p27^Kip1; assay type: cell-based, human; conditions: 20 μM FITC-labeled peptide, 24 h (Fig. 2B)
Outline: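 DU145 cells (RPMI 1640, 10% FBS, 100 ug/ml kanamycin, 5% CO2) were exposed to 20 uM FITC-labeled cell-permeable peptides, or no peptide, for 24 h. Whole lysates or separated cytoplasmic and nuclear fractions were immunoblotted for endogenous p27Kip1 using nitrocellulose and ECL, with β-actin and topoisomerase II as markers. For localization, cells were formaldehyde-fixed, stained with anti-p27Kip1 and Alexa Fluor 568 secondary, and counterstained with Hoechst 33342.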

[5] = test system: DU145 cells; test: Apoptosis of DU145 cells; assay type: cell-based, human; conditions: 20 μM peptide, 72 h; flow cytometry (Fig. 3A)

| Compound | inhibitory effect on tumor growth, given alone [1] | intracellular accumulation, fluorescence microscopy [2] | intracellular accumulation, flow cytometric analysis ([2]; FITC-labeled peptide (Fig. S1B)) | increase in the number of cells in G1 phase [3] | expression of p27^Kip1 [4] | increase in the sub-G1 fraction [5] |
| --- | --- | --- | --- | --- | --- | --- |
| CC(=O)O[C@H]1C(=O)[C@@]2(C)[C@H]([C@H](OC(=O)c3ccccc3)[C@]3(O)C[C@H](OC(=O)[C@H](O)[C@@H](NC(=O)c4ccccc4)c4ccccc4)C(C)=C1C3(C)C)[C@]1(OC(C)=O)CO[C@@H]1C[C@@H]2O [taxol] | did not show an inhibitory effect |  |  |  |  |  |
| GGGRRRRRRGC-KKPGLDRDQT [R8-T198mu] |  | had accumulated in cells | had accumulated almost equally in cells | not with Arg^8 and R8-T198mu | not R8-T198mu enhances the expression of p27^Kip1 | not with R8-T198mu |
| GGGRRRRRRRRGC [Arg^8, reference compound] |  | had accumulated in cells |  | not with Arg^8 and R8-T198mu |  |  |
